Data reported in ChEMBL document CHEMBL3112486, “Novel class of benzoic acid ester derivatives as potent PDE4 inhibitors for inhaled administration in the treatment of respiratory diseases” (J Med Chem, 2014).
Activity calls are given as the source filed them. No cut-off for these calls is given here.

Key:
Cavia porcellus [1] = test: Inhibition of ovalbumin-induced lung eosinophilia in Dunkin-Hartley guinea pig at 0.3 umol/kg administered intratracheally 2 hrs before ovalbumin challenge; assay type: functional; conditions: inhaled or nasal
How it was run: (§1)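 Sensitized guinea pigs challenged on day 20 after first sensitization with a 1 h aerosol of OVA (10 μg/mL in saline); sham group received saline aerosol. Compound given intratracheally as a dry powder formulation 2 h or 24 h before challenge. Read-out was airway/lung eosinophil influx.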

[2] = n-Octanol-buffer partition coefficient, log D of the compound at pH 7.4 by shake-flask method
Cavia porcellus [3] = test: Inhibition of ovalbumin-induced lung eosinophilia in Dunkin-Hartley guinea pig at 0.01 to 3 umol/kg administered intratracheally 24 hrs before ovalbumin challenge; assay type: functional, organism-based; how it was run: as §1
Cavia porcellus [4] = test: Inhibition of ovalbumin-induced lung eosinophilia in Dunkin-Hartley guinea pig at 3 umol/kg administered intratracheally 2 hrs before ovalbumin challenge; assay type: functional; conditions: inhaled or nasal; how it was run: as §1
Cavia porcellus [5] = test: Inhibition of ovalbumin-induced lung eosinophilia in Dunkin-Hartley guinea pig at 1 umol/kg administered intratracheally 2 hrs before ovalbumin challenge; assay type: functional; conditions: inhaled or nasal; how it was run: as §1
Cavia porcellus [6] = test: Inhibition of ovalbumin-induced lung eosinophilia in Dunkin-Hartley guinea pig at 0.1 umol/kg administered intratracheally 2 hrs before ovalbumin challenge; assay type: functional; conditions: inhaled or nasal; how it was run: as §1
Cavia porcellus [7] = test: Inhibition of ovalbumin-induced lung eosinophilia in Dunkin-Hartley guinea pig administered intratracheally 2 hrs before ovalbumin challenge; assay type: functional; how it was run: as §1
[8] = Permeability across apical to basolateral side in human Calu3 cells at 1.5 to 7 uM up to 120 mins by LC-MS/MS analysis; assay type: ADME, cell-based; conditions: calu-3, 2 h
How it was run: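 Calu-3 cells grown on Transwell filters in MEM at 37 °C, 5% CO2, for 3 days plus a further 11–27 days until confluent. Compound added apically at 1.5, 3.5 and 7 μM. Receiver compartment sampled at 0, 30, 60, 90, 120 min; quantified by LC−MS/MS.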

[9] = Metabolic stability in lung parenchyma of COPD patients under hydrolytic/proteolytic condition; assay type: ADME, tissue-based; conditions: human
[10] = Metabolic stability in human plasma assessed as compound remaining at 5 uM after 1 hr by LC-MS/MS analysis; assay type: ADME, cell-free; conditions: read-out: Stability
How it was run: (§2)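 Compound from 5 mM DMSO stock added to plasma at 5 μM final and incubated at 37 °C up to 120 min. Aliquots taken at 0, 15, 30, 60, 90, 120 min and quenched with 2 volumes of chilled acetonitrile, then centrifuged.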

[11] = Metabolic stability in rat plasma assessed as compound remaining at 5 uM after 1 hr by LC-MS/MS analysis; assay type: ADME, cell-free; conditions: read-out: Stability; how it was run: as §2
[12] = Half life in human lung slices at 1 uM after 2 hrs by LC-MS/MS analysis; assay type: ADME, tissue-based
How it was run: (§3)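 Fresh lung slices preincubated 1 h at 37 °C under 95% O2/5% CO2 in DMEM/F12 with 10% FCS, then incubated with compound at 1 μM in MEM-Earle without phenol red for up to 2 h. Three replicates for human slices, four for rat. Compound measured by LC−MS/MS at 0, 20, 40, 60, 90, 120 min; testosterone (n = 2) checked slice viability.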

[13] = Half life in rat lung slices at 1 uM after 2 hrs by LC-MS/MS analysis; assay type: ADME, tissue-based; how it was run: as §3
Cavia porcellus [14] = test: Inhibition of ovalbumin-induced lung eosinophilia in Dunkin-Hartley guinea pig at 0.01 umol/kg administered intratracheally 2 hrs before ovalbumin challenge; assay type: functional; conditions: inhaled or nasal; how it was run: as §1
U-937 [15] = test: Selectivity ratio of IC50 for bovine retina PDE6 to IC50 for PDE4 isolated from human U937 cells; assay type: cell-based
How it was run: (§4)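 PDE1 from bovine brain, PDE6 from bovine retina, PDE2/3/5 from human platelets. Each was tested in a radiometric two-step assay at five concentrations, in duplicate, starting at 30 μM with 1:10 serial dilution and 1% DMSO. […] Ratio = PDEx IC50 / PDE4 IC50.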

U-937 [16] = test: Selectivity ratio of IC50 for human platelet PDE5 to IC50 for PDE4 isolated from human U937 cells; assay type: cell-based; how it was run: as §4
U-937 [17] = test: Selectivity ratio of IC50 for human platelet PDE3 to IC50 for PDE4 isolated from human U937 cells; assay type: cell-based; how it was run: as §4
U-937 [18] = test: Selectivity ratio of IC50 for human platelet PDE2 to IC50 for PDE4 isolated from human U937 cells; assay type: cell-based; how it was run: as §4
[19] = target: T1, cGMP-dependent 3',5'-cyclic phosphodiesterase (Homo sapiens, UniProt O00408); test: Inhibition of human platelet PDE2
T1 sequence (O00408 whole entry): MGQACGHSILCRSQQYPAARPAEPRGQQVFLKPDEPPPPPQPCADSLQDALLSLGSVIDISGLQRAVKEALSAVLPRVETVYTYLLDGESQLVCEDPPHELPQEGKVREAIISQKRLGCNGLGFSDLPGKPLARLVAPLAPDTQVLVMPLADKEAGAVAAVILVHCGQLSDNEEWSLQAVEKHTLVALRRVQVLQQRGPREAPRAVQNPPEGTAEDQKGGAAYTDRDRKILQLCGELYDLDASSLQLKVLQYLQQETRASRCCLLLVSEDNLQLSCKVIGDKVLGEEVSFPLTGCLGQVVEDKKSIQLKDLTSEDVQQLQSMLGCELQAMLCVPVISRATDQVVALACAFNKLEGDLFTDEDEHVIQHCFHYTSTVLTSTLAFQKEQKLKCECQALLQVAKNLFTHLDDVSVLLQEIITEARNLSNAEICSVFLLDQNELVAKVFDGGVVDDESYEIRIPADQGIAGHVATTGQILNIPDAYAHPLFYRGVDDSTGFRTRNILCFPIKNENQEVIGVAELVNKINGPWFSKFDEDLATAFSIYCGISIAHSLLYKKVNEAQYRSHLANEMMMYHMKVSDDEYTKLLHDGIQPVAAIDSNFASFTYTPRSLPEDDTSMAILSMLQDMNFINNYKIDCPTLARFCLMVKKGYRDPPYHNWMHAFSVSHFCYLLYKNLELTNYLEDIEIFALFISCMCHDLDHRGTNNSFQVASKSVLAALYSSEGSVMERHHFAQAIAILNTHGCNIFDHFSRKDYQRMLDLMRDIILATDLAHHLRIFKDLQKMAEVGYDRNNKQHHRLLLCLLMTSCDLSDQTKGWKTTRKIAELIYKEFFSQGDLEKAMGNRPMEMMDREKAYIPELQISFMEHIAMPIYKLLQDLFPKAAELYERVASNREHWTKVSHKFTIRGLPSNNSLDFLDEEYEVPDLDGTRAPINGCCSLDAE
How it was run: (§5)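 Radiometric two-step assay (modified Thompson–Appleman). PDE1 from bovine brain; PDE2, PDE3, PDE5 from human platelets; PDE6 from bovine retina. Compound tested in duplicate at five concentrations, starting at 30 μM with 1:10 serial dilution, 1% final DMSO.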

Phosphodiesterase 3 [20] = target: T2, Phosphodiesterase 3 (Homo sapiens, UniProt Q14432+Q13370); test: Inhibition of human platelet PDE3; how it was run: as §5
[21] = Inhibition of bovine brain PDE1; parameters: species or system Bos taurus; how it was run: as §5
[22] = Apparent permeability across human Caco2 cells at 10 uM after 2 hrs by LC-MS/MS analysis; assay type: ADME, cell-based; conditions: Caco-2
How it was run: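 Caco-2 cells cultured 24 h, then switched to enterocyte differentiation medium for 3 days to form monolayers. Test compound 10 μM in DMEM (1% DMSO) added apically; apical pH 6.5, basolateral pH 7.4. After 2 h at 37 °C, apical, basolateral and starting solutions quantified by LC−MS/MS. Papp (nm/s) = flux/initial donor concentration; caffeine and cimetidine run as references.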

[23] = Inhibition of bovine retina PDE6; parameters: species or system Bos taurus; how it was run: as §5
[24] = Half life in human lung S9 fraction; assay type: ADME, tissue-based
How it was run: (§6)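 Lung S9 fraction (0.5 mg protein/mL) incubated in duplicate with compound at 1 μM in Dulbecco's buffer pH 7.4, 37 °C, with 1 mM NADPH. Samples taken at 0, 15, 30, 60 min and quenched in ice-cold acetonitrile; unchanged compound measured by LC−MS/MS. Controls were no-NADPH and buffer-only incubations; 7-ethoxyresorufin 1 μM served as phase I positive control.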

[25] = Plasma protein binding in human at 5 uM after 5 hrs by LC-MS/MS analysis; assay type: ADME, cell-free; conditions: read-out: PPB (converted)
How it was run: (§7)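 Equilibrium dialysis: plasma spiked at 5 μM (from 500 μM stock) dialysed against phosphate buffer pH 7.4 for 5 h at 37 °C with slow rotation. Samples extracted with ACN/MeOH containing verapamil internal standard, centrifuged, and analysed by LC−MS/MS.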

[26] = Metabolic stability in human lung S9 fraction assessed as compound remaining at 1 uM after 1 hr by LC-MS/MS analysis; assay type: ADME; conditions: read-out: Stability; how it was run: as §6
[27] = Half life in rat lung S9 fraction; assay type: ADME, tissue-based; how it was run: as §6
U-937 [28] = test: Selectivity ratio of IC50 for bovine brain PDE1 to IC50 for PDE4 isolated from human U937 cells; assay type: cell-based; how it was run: as §4
[29] = Metabolic stability in rat lung S9 fraction assessed as compound remaining at 1 uM after 1 hr by LC-MS/MS analysis; assay type: ADME; conditions: read-out: Stability; how it was run: as §6
[30] = Plasma protein binding in rat at 5 uM after 5 hrs by LC-MS/MS analysis; assay type: ADME, cell-free; conditions: read-out: PPB (converted); how it was run: as §7
Phosphodiesterase 4 [31] = target: T3, Phosphodiesterase 4 (Homo sapiens, UniProt P27815+Q08499+Q07343+Q08493); test: Inhibition of PDE4 activity in human PBMC assessed as inhibition of LPS-induced TNFalpha release after 18 hrs by ELISA
How it was run: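 Human PBMCs plated at 10^5 cells/well in RPMI 1640 without phenol red plus 10% FBS, at 37 °C, 5% CO2. Compound added at 10^-15 to 10^-6 M (final DMSO 0.2%), with E. coli LPS at 3 ng/mL final, for 18 h. TNFα in supernatant measured by paired-antibody ELISA. IC50 from four-parameter logistic nonlinear regression, reported with 95% confidence intervals.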

Phosphodiesterase 4 [32] = target: T3, Phosphodiesterase 4; test: Inhibition of PDE4 isolated from human U937 cells assessed as […] by LANCE assay; assay type: cell-free; conditions: u-937
[33] = target: 3',5'-cyclic-AMP phosphodiesterase 4D (Homo sapiens) (UniProt Q08499); conditions: Sf9
3',5'-cyclic-AMP phosphodiesterase 4D (Homo sapiens), sequence (Q08499 whole entry): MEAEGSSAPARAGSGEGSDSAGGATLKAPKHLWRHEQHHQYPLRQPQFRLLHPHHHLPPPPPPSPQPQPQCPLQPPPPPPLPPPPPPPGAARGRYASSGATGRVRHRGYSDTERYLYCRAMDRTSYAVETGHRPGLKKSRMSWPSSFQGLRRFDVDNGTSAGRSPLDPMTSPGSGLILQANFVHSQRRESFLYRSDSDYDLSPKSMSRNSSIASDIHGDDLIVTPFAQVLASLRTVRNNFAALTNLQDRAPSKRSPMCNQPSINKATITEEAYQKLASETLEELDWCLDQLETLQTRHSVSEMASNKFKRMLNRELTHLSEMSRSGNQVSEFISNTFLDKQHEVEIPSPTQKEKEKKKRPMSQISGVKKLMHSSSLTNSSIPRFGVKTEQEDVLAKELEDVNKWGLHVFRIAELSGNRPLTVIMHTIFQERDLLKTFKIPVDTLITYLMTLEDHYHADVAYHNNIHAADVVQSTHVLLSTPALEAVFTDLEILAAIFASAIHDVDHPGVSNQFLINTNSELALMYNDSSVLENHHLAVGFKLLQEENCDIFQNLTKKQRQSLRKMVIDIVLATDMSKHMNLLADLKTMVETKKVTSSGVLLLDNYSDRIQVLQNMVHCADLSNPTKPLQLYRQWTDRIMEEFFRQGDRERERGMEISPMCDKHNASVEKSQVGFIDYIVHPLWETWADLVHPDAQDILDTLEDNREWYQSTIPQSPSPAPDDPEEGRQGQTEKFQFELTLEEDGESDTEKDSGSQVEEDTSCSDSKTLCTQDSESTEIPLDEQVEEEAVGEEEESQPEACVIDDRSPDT

[34] = target: 3',5'-cyclic-AMP phosphodiesterase 4B (Homo sapiens) (UniProt Q07343); conditions: Sf9
3',5'-cyclic-AMP phosphodiesterase 4B (Homo sapiens), sequence (Q07343 whole entry): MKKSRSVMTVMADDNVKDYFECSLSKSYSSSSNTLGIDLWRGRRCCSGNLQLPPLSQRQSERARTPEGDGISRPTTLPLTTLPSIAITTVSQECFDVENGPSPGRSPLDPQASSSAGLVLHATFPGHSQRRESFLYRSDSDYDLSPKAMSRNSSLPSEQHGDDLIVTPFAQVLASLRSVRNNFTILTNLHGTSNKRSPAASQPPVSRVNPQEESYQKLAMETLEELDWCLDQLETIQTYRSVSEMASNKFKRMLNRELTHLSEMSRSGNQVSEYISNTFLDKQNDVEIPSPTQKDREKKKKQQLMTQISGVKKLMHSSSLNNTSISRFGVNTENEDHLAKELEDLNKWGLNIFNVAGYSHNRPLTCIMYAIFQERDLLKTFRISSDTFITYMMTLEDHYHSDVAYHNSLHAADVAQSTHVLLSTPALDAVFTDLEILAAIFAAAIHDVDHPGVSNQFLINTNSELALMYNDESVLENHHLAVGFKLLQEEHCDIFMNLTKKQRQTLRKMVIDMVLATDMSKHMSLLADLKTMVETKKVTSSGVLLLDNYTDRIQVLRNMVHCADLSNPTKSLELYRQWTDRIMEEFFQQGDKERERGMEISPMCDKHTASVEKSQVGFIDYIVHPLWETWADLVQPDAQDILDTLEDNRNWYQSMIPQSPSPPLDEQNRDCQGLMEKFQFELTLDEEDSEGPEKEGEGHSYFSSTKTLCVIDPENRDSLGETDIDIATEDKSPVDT

[35] = target: T1, cGMP-dependent 3',5'-cyclic phosphodiesterase; test: Inhibition of human platelet PDE2 at 10 uM
Phosphodiesterase 3 [36] = target: T2, Phosphodiesterase 3; test: Inhibition of human platelet PDE3 at 10 uM
[37] = target: cGMP-specific 3',5'-cyclic phosphodiesterase PDE5 (Homo sapiens) (UniProt O76074); test: Inhibition of human platelet PDE5 at 10 uM

Compound `C[C@@H]1C[C@H]2[C@@H]3C[C@H](F)C4=CC(=O)C=C[C@]4(C)[C@@]3(F)[C@@H](O)C[C@]2(C)[C@@]1(OC(=O)c1ccco1)C(=O)SCF` [FLUTICASONE FUROATE] has an inhibition in vivo at 0.3 µmol/kg (Cavia porcellus [1]) of 90% and a logD [2] of 4.43.

In the case of `CS(=O)(=O)Nc1ccc(C(=O)O[C@@H](Cc2c(Cl)c[n+]([O-])cc2Cl)c2ccc(OC(F)F)c(OCC3CC3)c2)cc1OCC1CC1`, the inhibition (Cavia porcellus [3]) is reported as “Active”, the inhibition in vivo at 3 µmol/kg (Cavia porcellus [4]) is reported as 100% and the inhibition in vivo at 1 µmol/kg (Cavia porcellus [5]) is reported as 83%. The inhibition in vivo at 0.1 µmol/kg (Cavia porcellus [6]) was 66%, the inhibition (Cavia porcellus [7]) was “Dose-dependent effect” and the ED50 (Cavia porcellus [7]; inhaled or nasal) was 0.016 µmol/kg. For the same compound, the permeability [8] was “impermeable”, the Stability [9] was “Stable” and the remaining at 1 h, 5 µM [10] was 100%. The remaining at 1 h, 5 µM [11] was 100%, the half-life at 1 µM [12] was 3.95 h and the half-life at 1 µM [13] was 2.87 h. For the same compound, the inhibition in vivo at 0.01 µmol/kg (Cavia porcellus [14]) was 47%, the Ratio IC50 (U-937 [15]) was over 20000 and the Ratio IC50 (U-937 [16]) was over 20000. The Ratio IC50 (U-937 [17]) was over 20000, the Ratio IC50 (U-937 [18]) was over 20000 and the IC50 [19] was over 1000 nM. For the same compound, the IC50 (Phosphodiesterase 3 [20]) was over 1000 nM, the IC50 [21] was over 1000 nM and the Papp at 2 h, 10 µM [22] was under 1 ×10⁻⁶ cm/s. The IC50 [23] was over 1000 nM, the half-life [24] was over 4.67 h and the fraction unbound at 5 h, 5 µM [25] was 0.0002. The remaining at 1 h, 1 µM [26] was 100%, the half-life [27] was 3.15 h and the Ratio IC50 (U-937 [28]) was over 20000. For the same compound, the remaining at 1 h, 1 µM [29] was 88%, the fraction unbound at 5 h, 5 µM [30] was 0.008 and the logD [2] was 4.48. For the same compound, the IC50 (Phosphodiesterase 4 [31]) was 0.06 nM, the IC50 (Phosphodiesterase 4 [32]) was 0.04 nM and the T1/2 [33] was over 20 h. It also gave a T1/2 [34] of over 20 h.

`O=C(OC(Cc1c(Cl)cncc1Cl)c1ccc(OC(F)F)c(OCC2CC2)c1)c1ccc(OC(F)F)c(OCC2CC2)c1` (racemic) showed an inhibition [35] of 0%, an inhibition (Phosphodiesterase 3 [36]) of 18% and an IC50 (Phosphodiesterase 4 [32]) of 3.45 nM. The inhibition [37] was 58%.
